Data on eight compounds can be found in ChEMBL document CHEMBL1157180 (Bioorg Med Chem, 2008).

Series [1] deals with T1, Muscarinic acetylcholine receptor M1 (Rattus norvegicus, UniProt P08482).
T1 sequence (P08482 whole entry): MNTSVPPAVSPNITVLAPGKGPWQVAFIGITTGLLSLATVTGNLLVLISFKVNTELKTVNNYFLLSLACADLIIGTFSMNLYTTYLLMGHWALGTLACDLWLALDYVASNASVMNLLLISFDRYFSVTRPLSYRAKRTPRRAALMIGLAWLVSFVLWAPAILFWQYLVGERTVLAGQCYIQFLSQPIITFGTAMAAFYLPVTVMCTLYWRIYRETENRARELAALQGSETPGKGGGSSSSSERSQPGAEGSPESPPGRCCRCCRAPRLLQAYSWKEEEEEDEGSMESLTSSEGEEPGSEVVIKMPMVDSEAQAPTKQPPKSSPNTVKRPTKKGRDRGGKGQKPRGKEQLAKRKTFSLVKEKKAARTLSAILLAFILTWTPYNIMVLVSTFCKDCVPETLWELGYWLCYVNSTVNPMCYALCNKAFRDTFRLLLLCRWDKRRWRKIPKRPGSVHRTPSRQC
Kind of series: Displacement of [3H]Quinuclidinyl benzilate from muscarinic M1 receptor in Wistar rat cortex synaptosomal membrane.

Series [2] has as its system Rattus norvegicus. Nature of the series: Acute toxicity in orally dosed Wistar rat after 1 week. It counts as organism-based. As to conditions: in vivo, po, 168 h. Summed up: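 Rats, 8 per group, fasted 16 h, then given the compounds orally at various doses. Animals observed for 1 week after dosing, with deaths recorded daily.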
The species entered for series [3] is Rattus norvegicus. Nature of the series: Antiamnesic activity in Wistar rat assessed as reversal of scopolamine-induced memory loss by passive avoidance test. The format is functional, organism-based.
The species named for series [4] is Rattus norvegicus. Kind of series: Reversal of scopolamine-induced spartial working memory loss in Wistar rat assessed by Y maze task. It counts as functional. Also on record: concentration or dose not given beside the values. The essentials: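 Male Wistar rats (200–250 g, n = 8) receive test agent with scopolamine and explore the Y-maze 30 min later. Arm entries, including returns, are recorded visually. An alternation is successive entries into all three arms on overlapping triplets. % alternation = actual alternations/(total entries − 2) × 100, compared against the scopolamine-only group.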

The species entered for series [5] is Rattus norvegicus. Kind of series: Reversal of scopolamine-induced memory and learning impairment in Wistar rat assessed as transfer latency for 90 seconds by plus maze test. The format is functional, organism-based. The essentials: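 Elevated plus maze in male Wistar rats, 30 min after treatment, given scopolamine alone or test agent plus scopolamine; controls got 0.9% saline. Each rat is placed at the end of an open arm facing away from the centre. Transfer latency (TL) is the time to enter an enclosed arm. Day 1 has 90 s exploration (TL1, learning) and day 2 is a retest of the same rats (TL2, memory).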

Activity calls are given as the source filed them. The rule behind the calls is not given here.

As a reminder, the IC50 is the concentration at which inhibition is half-maximal. A word on the Ki: it is the dissociation constant of the complex between target and ligand, obtained from inhibition or displacement. On to `CN1CCC=C(C2CN(S(=O)(=O)c3ccccc3)CCO2)C1` (stereo unspecified), for which the IC50 in series [1] came to 90 µM. In series [1], this compound returned a Ki of 27 µM. Besides, the Activity result in series [2] is on record as “Non-toxic”; in series [4] it was 60%. In addition, the result in series [3] and in series [5] was Active.
Consider `CN1CCC=C(C2CN(S(=O)(=O)c3ccc(Cl)cc3)CCO2)C1` (stereo unspecified), for which, in series [1], the IC50 stood at 0.92 µM. This compound also displayed a Ki in series [1] of 0.26 µM. Also, the figures for the Activity result in series [2] and in series [4] were “Non-toxic” and 64%, respectively. Moreover, the outcome in series [3] and in series [5] was Active.
In series [1], `CN1CCC=C(C2CN(S(=O)(=O)c3cccc([N+](=O)[O-])c3)CCO2)C1` (stereo unspecified) registered an IC50 of 201 µM and a Ki of 62 µM. Moreover, in series [2], the Activity result is listed as “Non-toxic”. In addition, the result in series [3] was Active.
Taken in the same sequence, the figures for `CN1CCC=C(C2CN(S(=O)(=O)c3ccc([N+](=O)[O-])cc3)CCO2)C1` (stereo unspecified) were 208 µM, 64 µM, “Non-toxic” and “Active”.
Regarding `CN1CCC=C(C2CN(S(=O)(=O)c3ccccc3[N+](=O)[O-])CCO2)C1` (stereo unspecified), in series [1], the IC50 came out at 314 µM and the Ki turned out to be 96 µM. Besides, the Activity result in series [2] is reported as “Non-toxic”. Moreover, in series [3], the outcome was Active.
`CN1CCC=C(C2CN(S(=O)(=O)c3ccc(C(C)(C)C)cc3)CCO2)C1` (stereo unspecified): the IC50 in series [1] was 19 µM. In addition, the Ki in series [1] was 4 µM. The results for the Activity entry in series [2] and in series [4] were “Non-toxic” and 61%, respectively. In addition, the result in series [3] and in series [5] was Active.
The compound `CN1CCC=C(C2CN(S(=O)(=O)c3cc(Cl)ccc3Cl)CCO2)C1` (stereo unspecified) had an IC50 in series [1] of 115 µM. Further, the affinity in series [1] corresponds to a Ki of 35 µM. The Activity result was “Non-toxic” in series [2] and 59% in series [4]. Further, in series [3], the outcome was Active.
With `Cc1ccc(S(=O)(=O)N2CCOC(C3=CCCN(C)C3)C2)cc1` (stereo unspecified), the IC50 in series [1] was 61 µM. Also, in series [1], the Ki worked out at 14 µM. In addition, the Activity result in series [2] was “Non-toxic”; in series [4], 62%. The outcome in series [3] and in series [5] was Active.
